Consider seven molecules from ChEMBL document CHEMBL4616681, “Discovery of 3-Pyridyl Isoindolin-1-one Derivatives as Potent, Selective, and Orally Active Aldosterone Synthase (CYP11B2) Inhibitors” (J Med Chem, 2020).

Converted amounts (≈) assume the structure as drawn.

Usually IC50 stands for the concentration needed to halve the response being measured. By solubility is commonly meant the concentration that dissolves in the medium under given conditions. As usually defined, the logD is the decadic logarithm of the distribution of all forms, ionised or not, between an organic phase and buffer at a given pH. As usually defined, the AUC(0-inf) is the area under the concentration-time curve extrapolated to infinity. Usually fraction unbound stands for the share of the substance not bound to proteins or other matrix. The term clearance denotes the rate of elimination divided by the concentration. By bioavailability is commonly meant dose-corrected exposure relative to a reference, in per cent.

One series deals with Cytochrome P450 2D6 (Homo sapiens, UniProt P10635). In words: Inhibition of CYP2D6 (unknown origin). It is filed as ADME.
Series [1] has as its target T1, Cytochrome P450 11B1, mitochondrial (Homo sapiens, UniProt P15538).
T1 sequence (P15538 whole entry): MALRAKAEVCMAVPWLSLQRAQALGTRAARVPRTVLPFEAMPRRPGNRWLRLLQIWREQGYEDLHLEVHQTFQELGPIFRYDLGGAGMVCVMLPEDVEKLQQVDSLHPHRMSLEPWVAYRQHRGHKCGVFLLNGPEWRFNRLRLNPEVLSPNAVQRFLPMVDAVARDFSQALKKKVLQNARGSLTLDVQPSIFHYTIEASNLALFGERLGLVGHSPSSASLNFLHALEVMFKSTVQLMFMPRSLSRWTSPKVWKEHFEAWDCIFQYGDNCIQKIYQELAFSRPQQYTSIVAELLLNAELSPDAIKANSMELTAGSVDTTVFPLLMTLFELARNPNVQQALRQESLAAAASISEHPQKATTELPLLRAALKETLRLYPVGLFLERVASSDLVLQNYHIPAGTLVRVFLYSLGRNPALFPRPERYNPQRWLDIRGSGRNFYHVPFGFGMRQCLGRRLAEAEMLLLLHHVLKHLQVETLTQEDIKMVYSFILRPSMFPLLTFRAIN
Kind of series: Inhibition of human CYP11B1 expressed in human renal leiomyoblastoma cells harboring FDXR/FDX using 1-deoxycortisol as substrate by HTRF assay. It is filed as ADME, cell-based. The method in brief: (§1)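 Cells with endogenous FDXR/FDX and no detectable CYP11B activity, stably transfected (CMV promoter, neomycin selection, G-418 400 µg/mL) with CYP11B1 or CYP11B2 of the named species. Assayed in DMEM/F12 with 2.5% charcoal-treated FCS. Substrate 1 µM 11-deoxycorticosterone (B2) or 11-deoxycortisol (B1), 16 hr. Aldosterone or cortisol in supernatant measured by HTRF. IC50 from 4-parameter MMF fit; selectivity factor is the B1/B2 IC50 ratio.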

The next series addresses Cytochrome P450 2C9 (Homo sapiens, UniProt P11712). Kind of series: Inhibition of CYP2C9 (unknown origin). It counts as ADME.
Series [2] is described as follows: Intrinsic clearance in mouse liver microsomes preincubated for 10 mins followed by NADPH regenerating system addition and measured up to 30 mins by LC/MS-MS analysis. It counts as ADME, Microsome. The method in brief:
(§2)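 Liver microsomes at 0.5 mg protein/mL in 100 mM potassium phosphate, pH 7.4. Compound preincubated 10 min at 37 °C. Intrinsic clearance scaled using the well-stirred liver model.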
In general terms: Liver microsomes are a subcellular fraction often used to study metabolism.

Series [3] deals with T2, Cytochrome P450 11B2, mitochondrial (Homo sapiens, UniProt P19099).
T2 sequence (P19099 whole entry): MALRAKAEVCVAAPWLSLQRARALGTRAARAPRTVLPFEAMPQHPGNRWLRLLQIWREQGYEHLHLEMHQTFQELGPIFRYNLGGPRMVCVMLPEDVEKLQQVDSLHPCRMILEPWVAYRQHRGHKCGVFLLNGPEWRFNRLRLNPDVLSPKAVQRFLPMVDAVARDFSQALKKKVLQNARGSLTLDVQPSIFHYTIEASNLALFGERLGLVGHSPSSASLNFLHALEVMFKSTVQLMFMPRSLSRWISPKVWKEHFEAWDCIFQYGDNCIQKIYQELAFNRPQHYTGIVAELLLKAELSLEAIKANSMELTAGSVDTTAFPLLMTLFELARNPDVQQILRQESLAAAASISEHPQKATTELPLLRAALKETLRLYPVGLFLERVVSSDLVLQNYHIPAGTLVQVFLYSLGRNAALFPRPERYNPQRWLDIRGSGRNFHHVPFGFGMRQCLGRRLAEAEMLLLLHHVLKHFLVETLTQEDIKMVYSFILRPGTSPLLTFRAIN
In words: Inhibition of human CYP11B2 expressed in human renal leiomyoblastoma cells harboring FDXR/FDX using 1-deoxycorticosterone as substrate by HTRF assay. It is filed as cell-based. In outline:
as §1
(Time-resolved FRET reads energy transfer from a long-lived donor to a nearby acceptor.)

Series [4] in a line: Intrinsic clearance in human liver microsomes preincubated for 10 mins followed by NADPH regenerating system addition and measured up to 30 mins by LC/MS-MS analysis. It counts as ADME, Microsome. The conditions noted are these: read-out: CLH. The method in brief: as §2
The nature of series [5]: Selectivity ratio of IC50 for human CYP11B1 expressed in human renal leiomyoblastoma cells harboring FDXR/FDX to IC50 for human CYP11B2 expressed in human renal leiomyoblastoma cells harboring FDXR/FDX. It is filed as cell-based. The method in brief: as §1
The next series has as its target Cytochrome P450 3A4 (Homo sapiens, UniProt P08684). Kind of series: Inhibition of CYP3A4 (unknown origin). It is filed as ADME.
Series [6] can be described thus: Solubility of the compound in phosphate buffer at pH 6.5 shaken for 2 hrs followed by overnight incubation. It is filed as physicochemical. The method in brief: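 Lyophilisation solubility assay run in duplicate from 10 mM DMSO stock. DMSO evaporated and residue redissolved in 0.05 M phosphate, pH 6.5. Stirred 1 hr, shaken 2 hr, left overnight, then filtered. Filtrate and a 1/10 dilution analysed by HPLC-UV against a four-point calibration.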

Series [7] is described as follows: Octanol-water distribution coefficient, log D of the compound by carrier-mediated distribution system. It is filed as physicochemical.
The nature of series [8]: Permeability of the compound measured at 18 hrs by PAMPA. It counts as ADME. The conditions noted are these: read-out: permeability. In outline:
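PAMPA sandwich format. Donor: compound diluted to 150 μM (DMSO <2%) in 0.05 M MOPSO pH 6.5 with 0.5% glycocholic acid. Acceptor: 0.05 M MOPSO pH 6.5. Membrane of 10% egg lecithin with 0.5% cholesterol in dodecane. Donor measured at start; acceptor and donor measured at ~18 hr.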
For orientation: The PAMPA barrier holds no transporters, so it reflects passive diffusion.

Series [9] is described as follows: AUC (0 to infinity) in Wister-Han rat at 3 mg/kg, po administered as single dose by LC/MS-MS analysis. It counts as ADME, organism-based. On the set-up: dose 3 mg/kg, route oral, time infinity. The conditions noted are these: Wistar-Han, in vivo. In outline: (§3)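 Male Wistar-Han rats, single dose. IV 1 mg/kg, compound at 0.5 mg/mL in NMP:saline 30/70 (v/v). Oral 3 mg/kg, 0.25 mg/mL in 2% Klucel with 0.1% Polysorbate 80. Three rats per time point. Heparinized blood taken at eight (iv) or seven (po) time points, plasma stored at -20 °C. Plasma levels by LC/MS-MS. Non-compartmental analysis.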

A short description of series [10]: Protein binding in cynomolgus monkey plasma assessed as unbound fraction at 1 uM by micro-equilibrium dialysis based LC-MS/MS analysis. It is filed as ADME, cell-free, Macaca fascicularis. In outline: (§4)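 Equilibrium dialysis of pooled rat or cynomolgus plasma against Soerensen buffer pH 7.4, 12–14 kDa cut-off membrane. Compounds tested in cassettes of 2–5 at 1 μM initial total concentration, with diazepam as control. Dialysis 5 hr at 37 °C under 5% CO₂. Unbound percentage by LC/MS-MS.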

A short description of series [11]: Plasma clearance in iv dosed cynomolgus monkey. It counts as ADME, organism-based, Macaca fascicularis.
A short description of series [12]: Intrinsic clearance in rat hepatocytes. It is filed as ADME, cell-based, Hepatocyte. The conditions noted are these: read-out: CLH.
Series [13] in a line: Dose normalized AUC in cynomolgus monkey. The conditions noted are these: in vivo. It is filed as ADME, Macaca fascicularis.
Series [14] in a line: Oral bioavailability in cynomolgus monkey. It is filed as ADME, organism-based, Macaca fascicularis. The conditions noted are these: in vivo.
A short description of series [15]: Intrinsic clearance in cynomolgus monkey hepatocytes. It counts as ADME, cell-based, Macaca fascicularis, Hepatocyte. The conditions noted are these: read-out: CLH.
Series [16] can be described thus: Plasma clearance in Wister-Han rat at 1 mg/kg, iv administered as single dose by LC/MS-MS analysis. It counts as ADME, organism-based. The conditions noted are these: Wistar-Han. In outline:
as §3

Series [17] can be described thus: Protein binding in rat plasma assessed as unbound fraction at 1 uM by micro-equilibrium dialysis based LC-MS/MS analysis. It is filed as ADME, cell-free. The method in brief: as §4
The nature of series [18]: Intrinsic clearance in rat liver microsomes preincubated for 10 mins followed by NADPH regenerating system addition and measured up to 30 mins by LC/MS-MS analysis. It is filed as ADME, Microsome. The method in brief: as §2
A short description of series [19]: Oral bioavailability in Wister-Han rat at 3 mg/kg administered as single dose by LC/MS-MS analysis. It is filed as ADME, organism-based. The conditions noted are these: Wistar-Han, in vivo. The method in brief: as §3
The nature of series [20]: Dose normalized AUC in Wister-Han rat at 1 mg/kg, iv or 3 mg/kg, po administered as single dose by LC/MS-MS analysis. It counts as ADME, organism-based. The conditions noted are these: in vivo. In outline: as §3

Chain of Cytochrome P450 3A4 (P08684 whole entry): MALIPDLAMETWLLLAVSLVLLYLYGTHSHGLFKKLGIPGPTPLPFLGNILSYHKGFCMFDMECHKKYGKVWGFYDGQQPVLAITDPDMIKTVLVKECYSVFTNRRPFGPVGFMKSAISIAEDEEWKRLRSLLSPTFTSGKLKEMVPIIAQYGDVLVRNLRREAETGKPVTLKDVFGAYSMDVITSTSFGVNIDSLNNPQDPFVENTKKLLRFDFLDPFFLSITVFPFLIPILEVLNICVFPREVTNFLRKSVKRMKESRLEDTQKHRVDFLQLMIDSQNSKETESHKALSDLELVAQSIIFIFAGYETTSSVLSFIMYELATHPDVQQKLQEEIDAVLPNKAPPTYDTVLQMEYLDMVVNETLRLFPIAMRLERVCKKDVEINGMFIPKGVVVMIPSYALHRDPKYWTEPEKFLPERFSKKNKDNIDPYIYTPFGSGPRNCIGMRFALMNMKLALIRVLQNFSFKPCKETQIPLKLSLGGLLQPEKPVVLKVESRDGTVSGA
Chain of Cytochrome P450 2C9 (P11712 whole entry): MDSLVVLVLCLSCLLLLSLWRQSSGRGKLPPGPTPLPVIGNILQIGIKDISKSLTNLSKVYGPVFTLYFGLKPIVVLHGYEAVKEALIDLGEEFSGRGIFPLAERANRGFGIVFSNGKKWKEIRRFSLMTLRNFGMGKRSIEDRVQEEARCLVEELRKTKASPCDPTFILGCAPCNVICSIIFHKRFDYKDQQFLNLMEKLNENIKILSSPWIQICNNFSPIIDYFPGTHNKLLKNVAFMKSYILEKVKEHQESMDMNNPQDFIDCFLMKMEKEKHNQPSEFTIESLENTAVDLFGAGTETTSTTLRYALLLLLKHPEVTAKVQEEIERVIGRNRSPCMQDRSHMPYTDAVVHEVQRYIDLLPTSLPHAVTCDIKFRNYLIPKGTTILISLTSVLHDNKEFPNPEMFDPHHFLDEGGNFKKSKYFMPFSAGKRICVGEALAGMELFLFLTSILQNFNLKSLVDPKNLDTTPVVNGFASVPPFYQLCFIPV
Chain of Cytochrome P450 2D6 (P10635 whole entry): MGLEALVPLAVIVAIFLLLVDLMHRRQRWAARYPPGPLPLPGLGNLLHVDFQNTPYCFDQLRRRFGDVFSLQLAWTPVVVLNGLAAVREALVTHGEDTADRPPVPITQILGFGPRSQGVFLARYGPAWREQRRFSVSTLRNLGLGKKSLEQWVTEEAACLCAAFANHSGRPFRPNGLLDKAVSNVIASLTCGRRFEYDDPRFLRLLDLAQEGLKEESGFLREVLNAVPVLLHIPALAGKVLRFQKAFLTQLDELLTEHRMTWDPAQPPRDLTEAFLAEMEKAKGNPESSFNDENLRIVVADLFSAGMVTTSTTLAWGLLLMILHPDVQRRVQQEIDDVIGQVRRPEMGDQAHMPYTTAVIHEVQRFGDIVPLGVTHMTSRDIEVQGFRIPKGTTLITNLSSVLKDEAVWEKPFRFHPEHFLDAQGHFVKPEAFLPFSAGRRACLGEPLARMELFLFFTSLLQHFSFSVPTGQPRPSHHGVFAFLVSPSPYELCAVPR

With `CC1CN(c2cccnc2)C(=O)c2ccc(Cl)cc21` (stereo unspecified), the IC50 was more than 50 µM against Cytochrome P450 2D6; 2.59 µM in series [1]; more than 50 µM against Cytochrome P450 2C9; 0.164 µM in series [3]; more than 50 µM on Cytochrome P450 3A4. For the same molecule, the predicted hepatic clearance (CLH) in [2] is 45 mL/min/kg. Moreover, in series [4], the predicted hepatic clearance is 6.6 mL/min/kg. Besides, in series [5], the Ratio IC50 is 16.
Regarding `CCC(=O)N[C@@H]1CCCc2c1cncc2N1Cc2cc(Cl)ccc2C1=O`, the half-maximal inhibitory concentration (IC50) in series [1] amounted to 5.21 µM; in [3], 0.028 µM. In addition, the solubility at 2 h in series [6] was more than 460 µg/mL. The predicted hepatic clearance (CLH) in series [2] was less than 20.2 mL/min/kg. Besides, the log distribution coefficient (logD) in series [7] was 2.14. Also, the predicted hepatic clearance in [4] is less than 3.5 mL/min/kg. Also, the Ratio IC50 in series [5] worked out at 186. Moreover, the Papp at 18 h in series [8] was 3.63 ×10⁻⁶ cm/s.
`CC1Cc2cc(Cl)ccc2C(=O)N1c1cccnc1` (stereo unspecified): the concentration for half-maximal inhibition (IC50) on Cytochrome P450 2D6 is more than 50 µM; in [1], more than 10 µM; on Cytochrome P450 2C9 it was more than 50 µM; in series [3], 0.761 µM; against Cytochrome P450 3A4, more than 50 µM. Moreover, the Ratio IC50 in series [5] was more than 13.
`O=C1c2ccc(Cl)cc2CN1c1cccnc1`: the IC50 in [1] amounted to 10.7 µM; in series [3], 0.179 µM. In addition, the predicted hepatic clearance (CLH) in series [2] is 76.5 mL/min/kg. Further, the logD in series [7] was 2.52. Also, in series [4], the predicted hepatic clearance is 12.8 mL/min/kg. Besides, the Ratio IC50 in series [5] was determined as 60.
For the molecule `CC1(C)CN(c2cccnc2)C(=O)c2ccc(Cl)cc21`, the concentration for half-maximal inhibition (IC50) against Cytochrome P450 2D6 was more than 50 µM; in series [1], more than 10 µM; against Cytochrome P450 2C9, more than 50 µM; in [3] it was 1.54 µM; on Cytochrome P450 3A4 it was more than 50 µM. Further, the Ratio IC50 in series [5] was more than 7.
On to `Cn1cc(C(=O)N2CC3(C2)CN(c2cncc(N4C(=O)c5ccc(Cl)cc5C4(C)C)c2)C3)cn1`, for which, in series [6], the solubility at 2 h was found to be 44 µg/mL (≈ 92.2 µM). Moreover, in [9], the area under the curve AUC(0-inf) was determined as 5660 ng·h/mL. Moreover, the fraction unbound at 1 µM in [10] is 0.036; in series [17], 0.066. In addition, the clearance in series [11] stood at 2.1 mL/min/kg; in [16], 6.4 mL/min/kg. For the same molecule, the CLint scaled in series [12] is less than 4.4 mL/min/kg; in [15] it was less than 3 mL/min/kg. Also, the AUC/dose in [13] amounted to 3111 kg·ng·h/mL/mg; in series [20] it was 1889 kg·ng·h/mL/mg. In addition, the bioavailability in series [14] is 37%; in series [19], 69%. In series [3], the half-inhibitory concentration (IC50) amounted to 0.002 µM. The predicted hepatic clearance (CLH) in series [18] is 6.4 mL/min/kg. Further, in [5], the Ratio IC50 amounted to 5680. Besides, in [8], the Papp at 18 h was 3.63 ×10⁻⁶ cm/s.
For `N#Cc1ccc2c(c1)CN(c1cccnc1)C2=O`, the concentration for half-maximal inhibition (IC50) in [1] was determined as 15.5 µM; in series [3] it was 0.232 µM. For the same molecule, the predicted hepatic clearance (CLH) in series [2] was 45.6 mL/min/kg. The logD in series [7] is 1.35. In addition, in [4], the predicted hepatic clearance was 8.7 mL/min/kg. For the same molecule, the Ratio IC50 in series [5] stood at 67.
